Assay results published in BindingDB's records for doi:10.1016/j.bmc.2010.11.059 (University of Eastern Finland, 2011).

Key:
Cannabinoid receptor 2 = Cannabinoid receptor 2 (Homo sapiens, UniProt P34972); test: Agonist activity at human recombinant cannabinoid CB2 receptor expressed in CHO cells by [35S]GTPgammaS binding assay
Summary of the method: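 hCB2 [35S]GTPγS binding concentration–response curves, run only for ligands giving over 50% relative activity at 10 µM. logEC50 and Emax come from nonlinear regression fitted to a sigmoidal concentration–response equation. Emax is given as percent of the 10 nM HU-210 response. Mean SEM of at least three experiments in duplicate.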

Cannabinoid receptor 1 = Cannabinoid receptor 1 (Rattus norvegicus, UniProt P20272); test: Antagonist activity at rat cannabinoid CB1 receptor in Wistar rat cerebellar membranes by [35S]GTPgammaS binding assay
Summary of the method: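 Non-recombinant rat cerebellar membrane fractions, [35S]GTPγS binding. Compounds screened at a single concentration for their ability to antagonise the response to 10 nM HU-210 agonist.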

Cannabinoid receptor 2, sequence (P34972 whole entry): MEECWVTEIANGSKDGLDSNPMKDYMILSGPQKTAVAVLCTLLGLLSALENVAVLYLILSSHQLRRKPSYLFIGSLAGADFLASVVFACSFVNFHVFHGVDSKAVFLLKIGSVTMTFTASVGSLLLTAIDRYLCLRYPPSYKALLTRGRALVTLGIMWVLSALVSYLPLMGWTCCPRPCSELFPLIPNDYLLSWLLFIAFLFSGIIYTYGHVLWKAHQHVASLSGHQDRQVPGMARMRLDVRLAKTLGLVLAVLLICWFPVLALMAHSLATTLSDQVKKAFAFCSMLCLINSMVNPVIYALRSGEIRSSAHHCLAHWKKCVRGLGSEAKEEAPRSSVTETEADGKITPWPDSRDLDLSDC
Cannabinoid receptor 1, sequence (P20272 whole entry): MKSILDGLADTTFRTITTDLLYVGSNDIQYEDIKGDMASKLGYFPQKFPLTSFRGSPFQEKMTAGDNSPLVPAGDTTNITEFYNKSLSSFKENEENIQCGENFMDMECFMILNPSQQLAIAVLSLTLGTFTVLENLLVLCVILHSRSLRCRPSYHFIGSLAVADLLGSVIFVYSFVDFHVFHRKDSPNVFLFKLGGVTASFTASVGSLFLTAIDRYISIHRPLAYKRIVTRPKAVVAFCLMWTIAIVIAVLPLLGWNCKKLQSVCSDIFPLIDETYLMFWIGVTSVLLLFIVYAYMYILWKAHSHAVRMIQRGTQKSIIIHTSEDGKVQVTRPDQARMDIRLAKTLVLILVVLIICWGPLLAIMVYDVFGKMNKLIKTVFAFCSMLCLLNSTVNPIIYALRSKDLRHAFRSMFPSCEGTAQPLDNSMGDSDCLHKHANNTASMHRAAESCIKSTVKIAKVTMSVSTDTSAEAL

Row | SMILES | EC50 (Cannabinoid receptor 2) [nM] | EC50 (Cannabinoid receptor 1) [nM]
1 | FC(F)(F)c1cccc(Nc2ncnc3ccccc23)c1 | 2510 | 
2 | FC(F)(F)c1ccccc1Nc1ccc2ccccc2n1 | 6300 | 
3 | FC(F)(F)c1cccc(Nc2ccc3ccccc3n2)c1 | 1250 | 
4 | COc1cccc(Nc2ccc3ccccc3n2)c1 | 2510 | 
5 | Clc1ccccc1Nc1ccc2ccccc2n1 | 6300 | 
6 | Clc1cccc(Nc2ccc3ccccc3n2)c1 | 2510 | 
7 | O=C(c1cnc(Nc2cccc(C(F)(F)F)c2)c2ccccc12)N1CCOCC1 | 15.8 | 9990
8 | Brc1cccc(Nc2ccc3ccccc3n2)c1 | 1990 | 
9 | c1ccc2nc(NC3CCCCC3)ccc2c1 | 6300 | 
10 | FC(F)(F)c1cccc(Nc2cnc3ccccc3n2)c1 | 3980 | 
11 | FC(F)(F)c1cccc(Nc2ncc3ccccc3n2)c1 | 3160 | 
12 | FC(F)(F)c1cccc(Nc2ccnc3ccccc23)c1 | 3160 | 
13 | O=C(NCC1CCCCC1)c1cnc(Nc2cccc(C(F)(F)F)c2)c2ccccc12 | 1580 | 
14 | O=C(NC1CCCCC1)c1cnc(Nc2cccc(C(F)(F)F)c2)c2ccccc12 | 1990 | 
15 | COc1ccccc1Nc1ccc2ccccc2n1 | 5010 | 
16 | FC(F)(F)c1cccc(Nc2nccc3ccccc23)c1 | 1580 | 
17 | COc1ccc(Nc2ccc3ccccc3n2)cc1 [2-(4''-Methoxyanilino)Quinoline] | 1990 | 
18 | c1ccc(Sc2ccc3ccccc3n2)cc1 [2-Phenylsulfanyl-Quinoline] | 3980 | 
19 | Clc1ccc(Nc2ccc3ccccc3n2)cc1 [N-(4-chlorophenyl)quinolin-2-amine] | 1990 | 
